A selection: hits, their analogues and other compounds. The true share with any hit is near 2.4%.
PfM18AAP inh = PfM18AAP inhibitors, malaria aminopeptidase, primary screen, biochemical, QFRET, recombinant enzyme. 1.2% of 290,000 active. inhibition, % at 7.35 µM. H-Glu-NHMec fluorogenic cleavage. M18 aspartyl aminopeptidase (Plasmodium falciparum 3D7);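 active means inhibition above the campaign mean inhibition over all tested compounds plus 3 SD, cut at about 28% in these data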;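 further: 0% = plate median of test compound wells and 100% = 2 mM ZnCl2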
HGIII-sPLA2 inh = human group III sPLA2 inhibitors, primary screen, biochemical, QFRET, BODIPY PC-A2 liposome substrate | inhibition, % at 12.2 µM | Group 3 secretory phospholipase A2 (Homo sapiens), Q9NZ20 | 0.56% of 370,000 active | QFRET BODIPY PC-A2 liposome hydrolysis, fluorescence | AID 743126, 2013;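 active means inhibition above mean plus 3 SD of compounds lying within the high and low control bounds, cut at about 19% in these data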;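 further: 0% = median of test compound wells and 100% = no enzyme DMSO wells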
Target sequence (Q9NZ20 whole entry, looked up): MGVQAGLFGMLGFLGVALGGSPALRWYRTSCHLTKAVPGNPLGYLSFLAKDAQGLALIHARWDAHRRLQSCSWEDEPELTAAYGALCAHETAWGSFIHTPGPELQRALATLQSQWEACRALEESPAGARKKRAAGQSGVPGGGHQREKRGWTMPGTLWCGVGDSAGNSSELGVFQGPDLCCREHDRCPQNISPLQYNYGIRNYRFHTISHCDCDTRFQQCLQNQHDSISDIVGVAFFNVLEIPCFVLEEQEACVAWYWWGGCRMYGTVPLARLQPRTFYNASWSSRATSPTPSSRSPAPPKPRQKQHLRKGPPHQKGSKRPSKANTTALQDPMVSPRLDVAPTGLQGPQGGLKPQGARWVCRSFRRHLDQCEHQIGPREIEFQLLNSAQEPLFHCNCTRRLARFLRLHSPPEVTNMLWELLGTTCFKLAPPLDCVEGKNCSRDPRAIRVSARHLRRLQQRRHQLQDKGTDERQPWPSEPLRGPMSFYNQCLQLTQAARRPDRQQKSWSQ
VIM-2 inhibitor = VIM-2 metallo-beta-lactamase inhibitors, primary screen, biochemical, epi-absorbance readout, Pseudomonas aeruginosa enzyme. purified VIM-2, nitrocefin hydrolysis, epi-absorbance fluorescence. inhibition, % at 5.6 µM. 0.89% of 290,000 active. AID 1527, 2009;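 active means inhibition above the mean of all tested compounds plus 3 SD, cutoff set per screening run, cut at about 7.5% in these data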;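 further: red hydrolysis product quenches plate fluorescence so inhibitors raise well fluorescence; 0% = enzyme with DMSO and 100% = DMSO without enzyme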
IMP-1 inhibitor = IMP-1 metallo-beta-lactamase inhibitors, primary screen, biochemical, epi-absorbance readout, Pseudomonas aeruginosa enzyme; metallo-beta-lactamase IMP-1 (Pseudomonas aeruginosa); purified IMP-1, nitrocefin hydrolysis, epi-absorbance fluorescence; inhibition, % at 5.6 µM; 0.45% of 290,000 active;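 active means inhibition above the mean plus 3 SD of all compounds in the same screening run, cut at about 4.5% in these data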;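 further: 0% = IMP-1 with DMSO and 100% = DMSO wells lacking enzyme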
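Test system: recombinant IMP-1 enzyme, purified / Medium: HEPES buffer pH 7.1 with ZnSO4 and Brij 35 / Doses: single dose, 5.6 µM / Times: 25 °C, 15 min preincubation, 25 min reaction / Detection: Epi-absorbance via hydrolysed-nitrocefin quenching of white-plate fluorescence, 480/530 nm, EDTA stop / Evaluation: percent inhibition from optical density relative to buffer-blank wells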
hGIII sPLA2 conf = human group III sPLA2 inhibitors, confirmation, biochemical, QFRET, triplicate. shares compounds with HGIII-sPLA2 inh. recombinant hGIII-sPLA2, BODIPY PC-A2 QFRET fluorescence. inhibition, % at 12.2 µM. 34% of 2,000 active;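 active means mean inhibition across triplicates above the hit cutoff set in the earlier primary screen, cut at about 19% in these data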;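 further: 0% = enzyme with DMSO and 100% = DMSO wells lacking enzyme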
BODIPY interf = 535nm fluorescence optical interference, confirmation, artefact control for HGIII-sPLA2 inhibitor project, biochemical, QFRET | inhibition, % at 12.2 µM | shares compounds with HGIII-sPLA2 inh | BODIPY FL product fluorescence interference | 8.5% of 2,000 active | AID 743282, 2014;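 active means average inhibition above the solvent-only control mean plus 3 SD, cut at about 6% in these data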;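 further: 0% = DMSO with substrate plus product and 100% = DMSO with substrate alone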
BODIPY interf DR = 535nm fluorescence optical interference, dose response, artefact control for HGIII-sPLA2 inhibitor project, biochemical, QFRET; shares compounds with HGIII-sPLA2 inh; BODIPY FL product fluorescence interference, cell-free; IC50, µM; 240 tested, under 10 active; AID 743455, 2014;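 active means IC50 at or below 10 µM; inactive means IC50 above 10 µM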
Numbers without * were called inactive.

Screening C/C(=N\O)C1(C)N(O)C(C)(C)C(c2ccc(F)cc2)=[N+]1[O-] (centres undefined) returned PfM18AAP inh 24, HGIII-sPLA2 inh -2, VIM-2 inhibitor 2 and IMP-1 inhibitor -1.
CS/C(N)=N/N=C/c1cc(Br)cc(Br)c1O was read as PfM18AAP inh 24, HGIII-sPLA2 inh 38*, VIM-2 inhibitor -3, IMP-1 inhibitor -2, hGIII sPLA2 conf 34* and BODIPY interf 6.8*.
CC1=NN(c2ccccc2)C(=O)/C1=C/C=C/c1ccc(N(C)C)cc1 was read as PfM18AAP inh -4, HGIII-sPLA2 inh 23*, VIM-2 inhibitor 0, IMP-1 inhibitor -2, hGIII sPLA2 conf 44* and BODIPY interf 9.7*.
O=C(CCN1C(=O)/C(=C\c2ccccc2)SC1=S)NNC(=O)c1ccccc1O was read as PfM18AAP inh 15, HGIII-sPLA2 inh 25*, VIM-2 inhibitor -2, IMP-1 inhibitor 0, hGIII sPLA2 conf 16 and BODIPY interf -5.
`Cc1[nH]c2ccc(-c3n[nH]c(=S)n3C)cc2c1C` gave PfM18AAP inh 26, HGIII-sPLA2 inh 21*, VIM-2 inhibitor 7, IMP-1 inhibitor 2, hGIII sPLA2 conf 26* and BODIPY interf 4.
For NC(=Nc1nc(-c2ccccn2)cc2ccccc12)c1ccccn1 the results were HGIII-sPLA2 inh 21*, hGIII sPLA2 conf -3 and BODIPY interf -12.
O=C(COC(=O)c1cc(=O)c2ccccc2o1)Nc1ccc2ccccc2c1 was read as PfM18AAP inh 3, HGIII-sPLA2 inh 22*, VIM-2 inhibitor 1, IMP-1 inhibitor -1, hGIII sPLA2 conf 2 and BODIPY interf -3.
Screening Cc1ccc(NC(=S)NNC(=O)c2nn(C)cc2Cl)cc1 returned PfM18AAP inh 8, HGIII-sPLA2 inh 34*, VIM-2 inhibitor -5, IMP-1 inhibitor -2, hGIII sPLA2 conf 44*, BODIPY interf 2 and BODIPY interf DR >122.
Screening COc1ccc(-c2cc(NC(=O)Cc3c[nH]c4ccccc34)ccc2Nc2cccnc2)c(OC)c1 returned HGIII-sPLA2 inh -62.
Screening Cc1cccc(NC(=S)NNC(=O)c2ccccc2Br)c1 returned PfM18AAP inh 5, HGIII-sPLA2 inh 31*, VIM-2 inhibitor -5, IMP-1 inhibitor -4, hGIII sPLA2 conf 26* and BODIPY interf 2.
COc1ccccc1NC(=O)NNC(=O)c1cc2ccccc2cc1O was read as PfM18AAP inh 23, HGIII-sPLA2 inh 27*, VIM-2 inhibitor -1, IMP-1 inhibitor -3, hGIII sPLA2 conf 20* and BODIPY interf 6.
For CCN(CC)S(=O)(=O)c1ccc(C)c(NC(=O)COc2ccc3c(C)cc(=O)oc3c2)c1 the results were PfM18AAP inh 2, HGIII-sPLA2 inh 20*, VIM-2 inhibitor 0, IMP-1 inhibitor -4, hGIII sPLA2 conf -12 and BODIPY interf -11.
`CC(C)N1CC(=O)N2CSCC2C1=O` (centres undefined) gave HGIII-sPLA2 inh 3.
`CCC(C)NC(=O)c1cn(CC)c2ccc(S(=O)(=O)N(C)C)cc2c1=O` (centres undefined) gave PfM18AAP inh 8, HGIII-sPLA2 inh -3, VIM-2 inhibitor -5 and IMP-1 inhibitor -2.
CC(=O)c1ccc2c(c1)C1C=CCC1C(c1ccc(S(=O)(=O)N3CCOCC3)cc1)N2 (centres undefined) was read as PfM18AAP inh 1, HGIII-sPLA2 inh 0, VIM-2 inhibitor -3 and IMP-1 inhibitor -2.
`COc1ccc(C(=O)NCc2nnc(SCC(=O)NC3CCCCC3)o2)cc1` gave PfM18AAP inh -4, HGIII-sPLA2 inh 12, VIM-2 inhibitor 0 and IMP-1 inhibitor -2.
For Cc1cc(O)cc(O)c1C(=O)Cc1ccccc1 the results were PfM18AAP inh -9, HGIII-sPLA2 inh -19, VIM-2 inhibitor -2 and IMP-1 inhibitor -1.
`Cc1ccc(C(=O)NC(=S)NNC(=O)c2ccccc2)cc1` gave PfM18AAP inh -8, HGIII-sPLA2 inh 24*, VIM-2 inhibitor -2, IMP-1 inhibitor 2, hGIII sPLA2 conf 40*, BODIPY interf -4 and BODIPY interf DR >122.
Screening COc1ccccc1N1CCN(c2ccc([N+](=O)[O-])cc2Cl)CC1 returned PfM18AAP inh -2, HGIII-sPLA2 inh 20*, VIM-2 inhibitor -1, IMP-1 inhibitor -3, hGIII sPLA2 conf 12 and BODIPY interf -9.
For O=C(CCN1C(=O)c2ccccc2C1=O)NCc1ccccc1 the results were PfM18AAP inh -3, HGIII-sPLA2 inh 2, VIM-2 inhibitor -1 and IMP-1 inhibitor -1.
For Cc1ccc(CN2CCCCC(NC(=O)Nc3ccccc3)C2=O)cc1 (centres undefined) the results were HGIII-sPLA2 inh 0.
For CCN(CC)C(=O)Cn1cc(S(=O)(=O)CC(=O)Nc2ccccc2C)c2ccccc21 the results were PfM18AAP inh 0, HGIII-sPLA2 inh 8, VIM-2 inhibitor 0 and IMP-1 inhibitor -3.
Screening Cc1cc(=O)oc2c(C)c(OCC(=O)c3ccccc3)ccc12 returned PfM18AAP inh 7, HGIII-sPLA2 inh 1, VIM-2 inhibitor -1 and IMP-1 inhibitor -1.
Cc1ccc(S(=O)(=O)N2c3ccccc3-c3c(ssc3=S)C2(C)C)cc1 was read as PfM18AAP inh 22, HGIII-sPLA2 inh 28*, VIM-2 inhibitor -3, IMP-1 inhibitor -4, hGIII sPLA2 conf 24* and BODIPY interf 5.
For Cc1ccc(-c2n[nH]c(=S)n2/N=C/c2ccc(C)o2)cc1 the results were PfM18AAP inh 18, HGIII-sPLA2 inh 11, VIM-2 inhibitor 1 and IMP-1 inhibitor -4.
`COC(=O)c1sccc1NC(=S)Nc1cc(C)cc(C)c1` gave PfM18AAP inh 6, HGIII-sPLA2 inh 23*, VIM-2 inhibitor -2, IMP-1 inhibitor -4, hGIII sPLA2 conf 15 and BODIPY interf -4.
COC(=O)[C@@]12C[C@@H](CC(=O)NCC3CCCCC3)C(=O)N(Cc3ccccc3)C1=CCC(C)(C)C2 was read as HGIII-sPLA2 inh 8.
For O=C(Nc1ccccc1)c1cc(S(=O)(=O)N2CCCCC2)ccc1N1CCOCC1 the results were HGIII-sPLA2 inh -4.
Screening CCc1nc(SCC(=O)Nc2ccc(N(C)C)cc2)c2ccccc2n1 returned PfM18AAP inh 8, HGIII-sPLA2 inh 22*, VIM-2 inhibitor 0, IMP-1 inhibitor -3, hGIII sPLA2 conf 23* and BODIPY interf -1.
`O=C(NCCN1CCOCC1)c1cc(Sc2ccccc2Cl)nc2ccccc12` gave PfM18AAP inh -16, HGIII-sPLA2 inh 19*, VIM-2 inhibitor 1, IMP-1 inhibitor -2, hGIII sPLA2 conf -2 and BODIPY interf -17.
